Test [1] is described as follows: OD615 S. cerevisiae growth inhibition, permissive medium, pilot counter-assay, permissive growth control for S. cerevisiae lifespan shortening project (AID 705;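 active = growth inhibition above 25% in both replicates, a cutoff set 3 SD above the mean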). The note with it: OD615, 24 h, at 10 µM, active compounds read high. In a few lines:
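assay system = Saccharomyces cerevisiae strain carrying genetically modified DeaD replicative-lifespan system | technique = absorbance (optical density) at 615 nm | buffer or medium = permissive raffinose/galactose medium | timing = cells pre-grown 4 h, then 24 h compound exposure, 30 °C humidified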

Test [2] is described as follows: Restrictive medium S. cerevisiae growth inhibition, OD615, pilot screen of yeast lifespan reduction project, restrictive growth control (AID 706;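 active = growth inhibition above a set limit, 3 SD over mean compound inhibition, in both replicates, cut at about 43% in these data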;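 note: modified DeaD lifespan yeast strain shifted to restrictive glucose medium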). Conditions: OD615, 48 h, at 10 µM, active compounds read high. In a few lines:
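System: modified S. cerevisiae. Buffer or medium: CSMM-D glucose medium. Incubation: 4 h pre-growth plus 48 h compound exposure, 30 °C. Detection: absorbance (optical density) measured at 615 nm.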

Test [3] is described as follows: viability gain of MRP-1-high H69AR cells under doxorubicin, pilot screen, MRP-1 activator project, CellTiter-Glo, duplicate (AID 807;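 active = viability increase at or above a cutoff of the median across tested compounds plus 3 SD, cut at about 8.5% in these data, passing the limit was not always enough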;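 note: compound pretreatment 18-22 h then 72 h combined with doxorubicin; 0% = doxorubicin alone and 100% = vehicle without doxorubicin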). Conditions: H69AR viability with doxorubicin, CellTiter-Glo luminescence; at 10 µM; active compounds read high. A general note: Cellular ATP, detected with luciferase, serves as a proxy for viable cell number.
The nature of test [4]: growth suppression of beta-catenin knockout HCT116, pilot screen, human colon tumor cells (AID 823;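 active = cell viability at or below a set limit in both duplicate runs, the limit being the all-compound median minus 4 SD, cut at about 23% in these data, passing the limit was not always enough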;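 note: 0% = wells killed by 20 µM Hyamine and 100% = untreated DMSO cell wells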). The note with it: CellTiter-Glo, 60 h, at 10 µM, active compounds read low.
Test [5] is described as follows: growth suppression of PTEN-deleted HCT116, pilot screen, cell-based, HCT116 clonal line, CellTiter-Glo (AID 824;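 active = viability at or below 27.92% in each of two runs, the all-compound median minus 4 SD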;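 note: 0% = 20 µM Hyamine control and 100% = vehicle cell control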). Conditions: 60 h, at 10 µM, active compounds read low.
Test [6] can be described thus: inhibitors of the yeast RAM network, pilot screen, dse1pr::URA3 reporter, 5-FOA selection (AID 869).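 Note: 0% = DMSO wells with no growth and 100% = 10 µM 1-NA-PP1 with full growth; RAM network block rescues cells from 5-FOA so hits raise OD615 growth.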 The note with it: S. cerevisiae dse1pr::URA3 5-FOA growth, OD615, 2 d; at 10 µM; active compounds read high; strain carries analog-sensitive mutant Cbk1 kinase.
Test [7] is described as follows: RAM signaling pathway blockade in yeast – S. cerevisiae, Pdr1DBD-CYC8 efflux-inhibited sensitized strain, primary screen (AID 1298;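 active = RAM network inhibition above 8.4% in each of two replicates, 3 SD over the compound average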;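 note: 0% = DMSO untreated cells without growth and 100% = 10 µM 1-NA-PP1 full growth; higher means more yeast growth rescued from 5-FOA killing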). The note with it: S. cerevisiae cbk1-as DSE1-URA3 strain, 5-FOA growth OD615, 2 d; at 50 µM; active compounds read high.

Unmarked numbers belong to inactive results. Records with an inconclusive call do not appear. The source made the active and inactive calls.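 Rule for the calls, unless noted: active = inhibition over a set limit, the all-compound mean plus 3 SD, in both replicate runs; inconclusive = over that limit in just one replicate run; inactive = at or under that limit in both runs.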

18 compounds from PubChem BioAssay can be followed below.

As a reminder, the viability is a read-out of living cells in per cent, often relative to untreated cells. In general, inhibition refers to the drop in the measured response relative to a control, in per cent.

As for `O=C(O)CCCNS(=O)(=O)c1ccc(F)cc1`, the growth inhibition in test [1] was -5.7%; in test [2] it was -0.905%. The viability increase in test [3] is -1.33%. The viability is 105% in test [4] and 101% in test [5]. In addition, the inhibition in test [6] is 1.14%. Besides, in test [7], the RAM network inhibition was 0.11%.

With `COc1ccc(C2C(C(=O)NCCN(C)C)c3cc(OC)c(OC)cc3C(=O)N2C)cc1OC` (stereo unspecified), the figures for the growth inhibition in test [1] and in test [2] were -3.47% and -1.52%, respectively. Besides, the viability increase in test [3] is -1.38%. Moreover, the viability in test [4] is 101%; in test [5] it was 104%. Also, in test [6], the inhibition is 1.56%. Also, the RAM network inhibition in test [7] is 3.25%.

Turning to `c1cncc(-c2nc3ccccn3c2Nc2ccc3c(c2)OCCO3)c1`, the growth inhibition is -1.86% in test [1] and 9.11% in test [2]. In test [3], the viability increase is -2.32%. Also, the viability in test [4] was 99.6%; in test [5], 94.4%. In addition, in test [6], the inhibition is 1.04%. In addition, the RAM network inhibition in test [7] was 4.54%.

Consider `O=C(NCc1ccccn1)C1CCN(S(=O)(=O)N2CCCC2)CC1`, for which the growth inhibition in test [1] was -5.04%; in test [2] it was -10%. In test [3], the viability increase was -0.46%. Also, the values for the viability in test [4] and in test [5] were 109% and 95.7%, respectively. For the same compound, in test [6], the inhibition was 0.3%. Also, in test [7], the RAM network inhibition is 3.61%.

Regarding `CCCCOc1ccccc1NC(=O)CC1SC(=NCC)N(CC)C1=O` (stereo unspecified), the growth inhibition in test [1] was -9.35%; in test [2], -0.705%. Also, the viability increase in test [3] was -2.29%. The viability is 85.6% in test [4] and 81.3% in test [5]. In test [6], the inhibition was 1.08%. Besides, the RAM network inhibition in test [7] is 2.04%.

`CCCCN=C(C)c1c(O)c2ccccc2oc1=O`: the growth inhibition in test [1] is -2.92%; in test [2] it was 5.07%. For the same compound, in test [3], the viability increase was -1.49%. For the same compound, the viability in test [4] was 102%; in test [5], 95.9%. Besides, in test [6], the inhibition was 0.01%. Also, the RAM network inhibition in test [7] was -2%.

As for `CC(=O)Nc1cc2c(cc1C(=O)c1ccccc1)OCCO2`, the growth inhibition is -3.76% in test [1] and 7.87% in test [2]. Also, the viability increase in test [3] was -0.99%. Moreover, the viability in test [4] is 95.2%; in test [5] it was 92.9%. Also, in test [6], the inhibition was 1.35%. For the same compound, the RAM network inhibition in test [7] is 0.89%.

With `CCC(C)Sc1nnc(Cc2cc(=O)[nH]c(=O)[nH]2)n1-c1ccc(F)cc1` (stereo unspecified), the figures for the growth inhibition in test [1] and in test [2] were -0.665% and 15.2%, respectively. Also, the viability increase in test [3] is -1.78%. The viability was 97.1% in test [4] and 100% in test [5]. Also, the inhibition in test [6] was 0.605%. The RAM network inhibition in test [7] was -1.47%.

Turning to `COc1ccc2[nH]cc(CCNC(=O)C3CCCNC3=O)c2c1` (stereo unspecified), the growth inhibition in test [1] is -14.6%; in test [2] it was -16.5%. Moreover, in test [3], the viability increase was -1.57%. In addition, the viability in test [4] is 104%; in test [5], 102%. In addition, the inhibition in test [6] was 0.15%. Also, the RAM network inhibition in test [7] is 2.98%.

On to `COCCNC(=O)Cn1cnc2sc(C)c(S(=O)(=O)N3CCC(C)CC3)c2c1=O`, for which the growth inhibition is -5.23% in test [1] and -3.64% in test [2]. The viability increase in test [3] is 0.05%. Further, the viability in test [4] and in test [5] was 100% each time. In addition, the inhibition in test [6] was 1.68%. Besides, the RAM network inhibition in test [7] was 5.34%.

On to `COc1ccc(-c2nc(-c3ccc(Br)o3)no2)cc1OC`, for which the growth inhibition in test [1] is -7.45%; in test [2] it was -17.9%. Besides, the viability increase in test [3] is -0.69%. Further, the viability in test [4] is 86.3%; in test [5], 78.6%. Also, the inhibition in test [6] is 0.88%. For the same compound, in test [7], the RAM network inhibition is 2.25%.

For `CCn1c(-c2cc(OC)ccc2OC)csc1=Nc1c(C)n(C)n(-c2ccccc2)c1=O`, the growth inhibition in test [1] is -11.1%; in test [2], -22.9%. For the same compound, the viability increase in test [3] was 0.28%. For the same compound, the viability in test [4] was 93.8%; in test [5] it was 92.5%. For the same compound, the inhibition in test [6] is 1.58%. Moreover, the RAM network inhibition in test [7] is 4.62%.

As for `CN(C)S(=O)(=O)c1ccc(C(=O)Nc2nc(-c3cccs3)cs2)cc1`, the growth inhibition in test [1] was -5.6%; in test [2] it was -13.7%. Further, the viability increase in test [3] was -1.56%. Further, the viability is 49.8% in test [4] and 20% (active) in test [5]. For the same compound, the inhibition in test [6] is 4.17%. For the same compound, in test [7], the RAM network inhibition was 5.01%.

In the case of `Cc1occc1-c1nnc2sc(-c3ccc(-c4ccc(Cl)cc4)o3)nn12`, the growth inhibition in test [1] was 7.94%; in test [2] it was 21.2%. For the same compound, the viability increase in test [3] was 2.86%. The viability in test [4] was 106%; in test [5], 95.8%. In test [6], the inhibition is 3.19%. The RAM network inhibition in test [7] is 5.57%.

As to `CN(Cc1ccccc1)S(=O)(=O)c1ccc2[nH]c(=O)oc2c1`, the growth inhibition in test [1] is -17.3%; in test [2] it was -30.6%. For the same compound, the viability increase in test [3] was -0.12%. The viability in test [4] is 109%; in test [5] it was 96%. In addition, the inhibition in test [6] was 0.425%. Moreover, the RAM network inhibition in test [7] is 5.4%.

For the compound `c1ccc(CNc2ncnc3c2ncn3C2CCCCO2)cc1` (stereo unspecified), the growth inhibition in test [1] was -5.22%; in test [2], -8.96%. In addition, the viability increase in test [3] is -1.76%. Also, the results for the viability in test [4] and in test [5] were 101% and 98%, respectively. In test [6], the inhibition is 1.25%. For the same compound, in test [7], the RAM network inhibition is 5.84%.

Consider `CCCCCn1c(=N)n(CC(O)COc2ccccc2OC)c2ccccc21` (stereo unspecified), for which the growth inhibition was -4.93% in test [1] and 4.88% in test [2]. For the same compound, the viability increase in test [3] is -7.9%. For the same compound, the results for the viability in test [4] and in test [5] were 15.6% (active) and 21.9% (active), respectively. In addition, the inhibition in test [6] was -0.235%. The RAM network inhibition in test [7] is 0.4%.

As to `O=C(CCCCn1c(=O)[nH]c2ccccc2c1=O)N1CCN(c2ncccn2)CC1`, the growth inhibition was -13.4% in test [1] and -20.2% in test [2]. The viability increase in test [3] is -1.54%. Also, the values for the viability in test [4] and in test [5] were 104% and 105%, respectively. For the same compound, the inhibition in test [6] is 0.76%. Also, the RAM network inhibition in test [7] is 0.58%.
